Compound activity as filed in PubChem.
bCat KO growth – beta-catenin-lacking colon tumor cell growth suppression. HCT116 beta-catenin knockout viability, CellTiter-Glo, 60 h; stronger effect = lower value. viability, % at 10 µM. actives 1.5% (n = 140,000). AID 818;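 active means viability at or under a set limit, the compound median less 4 SD, cut at about 6% in these data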;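 further: 0% = Hyamine 1622 control at 20 µM and 100% = untreated cell control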
Fibroblast inh – blocks proliferation of human lung fibroblasts; LL 47 human lung fibroblast viability, ATP luminescence; stronger effect = lower value; actives 1.1% (n = 85,000); viability, % at 10 µM;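 active means viability at or below 50% in the single dose screen; inactive means viability above 50%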;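 further: compound exposure lasted 72 h before the ATP readout; 100% = median luminescence of untreated cell-only wells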
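material = human LL 47 lung fibroblast cells | dosing = compounds added from tenfold dosing solution, 0.1% DMSO final | timing = overnight cell rest, 72 h compound treatment at 37 °C | measured by = CellTiter-Glo luminescence measuring cellular ATP | evaluation = % viability versus median cells-only luminescence | control set = cell-only wells, no compound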
PTK2B oligo ant – Pyk2 (human) oligomerization antagonism; actives 0.83% (n = 99,000); Q293 cells, Pyk2 FERM NanoBiT luminescence; stronger effect = lower value; Q14289; z-score (the deposit names both 25 µM and 10 µM); AID 1347419;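 active means Z-score of -3 or lower, scaled per plate to the spread of control and sample wells; inactive means z-score above -3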;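 further: negative z-score means lost luminescence so less FERM oligomerization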
Target sequence (Q14289 whole entry, looked up): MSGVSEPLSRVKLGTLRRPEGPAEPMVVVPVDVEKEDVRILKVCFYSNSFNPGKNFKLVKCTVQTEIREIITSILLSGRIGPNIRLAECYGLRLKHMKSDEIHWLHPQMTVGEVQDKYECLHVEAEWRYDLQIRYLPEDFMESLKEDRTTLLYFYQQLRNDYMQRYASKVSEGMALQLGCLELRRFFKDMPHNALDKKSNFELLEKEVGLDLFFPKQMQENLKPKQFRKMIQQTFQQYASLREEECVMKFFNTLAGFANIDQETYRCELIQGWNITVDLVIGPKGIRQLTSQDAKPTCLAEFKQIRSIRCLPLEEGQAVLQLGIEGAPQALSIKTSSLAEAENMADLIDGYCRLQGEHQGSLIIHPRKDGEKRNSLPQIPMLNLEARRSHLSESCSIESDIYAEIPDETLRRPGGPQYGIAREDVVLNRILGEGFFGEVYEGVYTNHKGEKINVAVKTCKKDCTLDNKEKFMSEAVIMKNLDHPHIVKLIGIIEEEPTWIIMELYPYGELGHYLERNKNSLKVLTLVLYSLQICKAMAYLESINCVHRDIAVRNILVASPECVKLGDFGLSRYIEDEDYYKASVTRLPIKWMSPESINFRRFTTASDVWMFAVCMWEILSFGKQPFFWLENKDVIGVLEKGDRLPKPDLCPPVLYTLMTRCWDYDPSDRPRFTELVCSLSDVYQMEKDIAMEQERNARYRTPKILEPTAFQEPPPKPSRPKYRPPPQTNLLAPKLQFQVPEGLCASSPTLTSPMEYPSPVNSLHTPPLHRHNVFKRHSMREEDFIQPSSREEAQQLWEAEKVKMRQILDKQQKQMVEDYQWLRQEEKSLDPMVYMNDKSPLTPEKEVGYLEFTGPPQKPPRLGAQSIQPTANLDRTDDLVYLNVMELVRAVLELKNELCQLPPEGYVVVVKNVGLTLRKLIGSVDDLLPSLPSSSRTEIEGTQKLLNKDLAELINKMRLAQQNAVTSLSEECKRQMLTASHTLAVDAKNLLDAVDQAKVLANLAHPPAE
HCT116 PTEN-null – suppresses growth of cells with PTEN deletion | HCT116 PTEN-null viability, CellTiter-Glo, 60 h; stronger effect = lower value | viability, % at 10 µM | actives 1.2% (n = 140,000);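 active means viability at or below a set limit, 4 SD under the median of all tested compounds, cut at about 3.7% in these data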;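 further: PTEN knockout HCT116 line with beta catenin targeted HCT116 as companion control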
HUVEC prolif 384 – human endothelial cell proliferation inhibition; HUVEC proliferation, CellTiter-Glo luminescence, 72 h; stronger effect = lower value; viability, % at 10 µM (by protocol); actives 1.1% (n = 86,000); AID 648;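 active means viability at or below 30%; inactive means viability above 30%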;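 further: 100% = median luminescence of DMSO-only cell control wells on each plate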
H69AR inhibit – growth inhibitors of human H69AR lung tumor cells | viability, % at 10 µM | actives 6% (n = 85,000) | H69AR lung tumor viability, ATP luminescence, 72 h; stronger effect = lower value;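 active means viability at or below 40%; inactive means viability above 40%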;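 further: multidrug resistant small cell line overexpressing MRP-1 efflux transporter; 100% = mean luminescence of untreated control wells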
The depositor's hits bear a star; / = not tested or not shown. This is one part of a sample in which hits are shown more often than they occur.

SMILES	bCat KO growth	Fibroblast inh	PTK2B oligo ant	HCT116 PTEN-null	HUVEC prolif 384	H69AR inhibit
COC(=O)c1sc(-c2ccccc2)cc1NC(=O)c1cc(OC)cc(OC)c1	30	/	/	17	/	/
COc1ccc(-n2ncc3c(NCC4CCCO4)ncnc32)cc1 (configuration not stated)	101	112	-0.77	103	85	87
CCCNS(=O)(=O)c1ccc(OCC(=O)N2CCOCC2)cc1	94	98	0.75	100	90	105
Cc1ccc(NC2=C/C(=N/S(=O)(=O)c3cccs3)c3ccccc3C2=O)cc1	1.2*	/	/	0.5*	/	/
COc1cc(/C=C2/C(=O)NN(c3ccc(Cl)cc3)C2=O)ccc1OC(=O)c1ccco1	103	/	/	101	/	/
O=C(Nc1cccc2ncccc12)c1ccc(-c2ccc(Br)cc2)o1	89	/	-0.27	85	/	/
Cc1[nH]nc(N=CC2=C(O)CC(c3ccco3)CC2=O)c1-c1ccc(Cl)cc1 (configuration not stated)	82	97	-2.1	86	87	22*
O=C(Cc1cn(Cc2cccc(Cl)c2)c2ccccc12)N1CCCCCC1	81	/	/	84	/	/
COc1ccc(CCn2c(=S)[nH]c3cc(C(=O)NCc4ccco4)ccc3c2=O)cc1OC	90	76	-2.8	85	7.3*	4.4*
CCOC(=O)c1c(-c2ccc(C)o2)csc1NC(=S)NC(=O)N(C)C	77	/	-0.24	72	/	/
Cn1cc(/C=N/n2cnc3sc4c(c3c2=O)CCCC4)c2ccccc21	63	90	-0.31	55	78	26*
Cc1ccc(C)c(C(C)NC(=O)C2C3CCC(O3)C2C(=O)O)c1 (configuration not stated)	89	105	/	93	29*	23*
Cc1cc(Oc2nc3c(C)cccn3c(=O)c2/C=C(\C#N)S(=O)(=O)c2ccc(Cl)cc2)ccc1Cl	3.9*	/	/	1.4*	/	/
CN1CCN(Cc2cc(Cl)c3cccnc3c2OC(=O)c2cccs2)CC1	3.7*	/	/	5	/	/
CN(C)CCCNc1cn[nH]c(=O)c1Cl	89	105	0.24	105	97	107
COc1ccc(/C=N/Nc2snc(SC)c2C#N)cc1OC	56	83	-1	58	64	48
Cc1nnc2sc(-c3cccc(NC(=O)c4ccc(-c5cccc(Cl)c5)o4)c3)nn12	/	98	/	/	74	/
Cc1cc(N2CCC(C)CC2)n2ncc(-c3ccccc3)c2n1	80	86	-0.21	77	89	53
Cc1ccc(NC(=O)CS(=O)CC(=O)N(c2ccc(C)cc2)C(C)C(=O)NC2CCCCC2)cc1 (configuration not stated)	84	93	-1.1	69	81	96
CCCCOC(=O)Nc1cccc(Cl)c1C	101	102	-0.49	92	101	100
COc1cc2c(cc1NC(=O)CSc1cccc[n+]1[O-])oc1ccccc12	70	/	/	76	/	/
CCCCN1C(=O)Cc2c1nc(N)c1c(N)nc(N(CCC)CCC)c(C#N)c21	47	/	-3.6*	31	/	/
COc1ccc(C2C(C(=O)Nc3ccc4c(c3)OCCO4)c3ccccc3C(=O)N2C)cc1 (configuration not stated)	89	93	-0.57	94	105	107
N=c1c2c(-c3ccccc3)c(-c3ccccc3)n(Cc3ccccc3)c2ncn1CCCn1ccnc1	1.2*	2.4*	-0.48	2.0*	2.3*	-0.2*
O=C(OCn1ncc(Br)c(Br)c1=O)c1ccc(F)cc1	0.8*	1.9*	1	0.6*	2.3*	1.8*
SMILES	bCat KO growth	Fibroblast inh	PTK2B oligo ant	HCT116 PTEN-null	HUVEC prolif 384	H69AR inhibit
Cc1cccc2sc(NNC(=O)c3ccc(S(=O)(=O)N4CCCC(C)C4)cc3)nc12 (configuration not stated)	1.9*	/	/	4	/	/
CCCc1[nH][nH]c(=O)c1C(c1cccc(Cl)c1)C(C#N)C#N (configuration not stated)	93	90	-0.06	103	57	17*
CCCCNC(=O)C(=O)N/N=C/c1ccc(OCC(=O)Nc2cccc(OC)c2)c(OC)c1	91	/	/	95	/	/
Cc1ccnc(NC2(C(F)(F)F)N=C(c3ccccc3)NC2=O)c1 (configuration not stated)	110	/	0.1	101	/	/
COc1cc(C(=O)Nc2ccc(-c3nc4cc(C)ccc4o3)c(O)c2)cc(OC)c1OC	13	85	-0.63	11	80	24*
COc1ccc2[nH]c(=O)c(CN(CCc3ccccc3)Cc3nnnn3CC3CCCO3)cc2c1 (configuration not stated)	95	93	0.82	80	83	27*
